Results as given in ChEMBL document CHEMBL1255417, “Correlation between in vitro activity of posaconazole and in vivo efficacy against Rhizopus oryzae infection in mice” (Antimicrob Agents Chemother, 2010).
Values after ≈ are worked out from the molar mass of the structure shown. Active and inactive are the calls of the source. The calls are words filed in the database; no cut-off is given here.

Legend:
Rhizopus arrhizus [1] = test: Antifungal activity against drug-intermediate Rhizopus oryzae UTHSC 05-3032 infected in OF1 mouse assessed as reduction in kidney fungal load at 10-30 mg/kg, po bid treated 24 hrs after fungal infection; assay type: functional, organism-based
In short: (§1)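 Tissue burden in immunosuppressed male OF1 mice, using cyclophosphamide 200 mg/kg i.p. plus 5-fluorouracil 150 mg/kg i.v. on day −1. Mice received 2 × 10^4 CFU i.v. by tail vein, then oral gavage at 10, 20 or 30 mg/kg BID from 24 h post-challenge, with ceftazidime cover; untreated controls. Groups of 10 were killed on day 4. Kidneys and brains were homogenized in 2 ml saline, serially diluted 10-fold, plated on PDA and counted after 24 h at 35°C.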

Rhizopus arrhizus [2] = test: Antifungal activity against drug-susceptible Rhizopus oryzae UTHSC 2868 after 24 to 48 hrs; assay type: functional
Rhizopus arrhizus [3] = test: Antifungal activity against drug-susceptible Rhizopus oryzae UTHSC 412-546 after 24 to 48 hrs; assay type: functional
Rhizopus arrhizus [4] = test: Antifungal activity against drug-susceptible Rhizopus oryzae UTHSC 06-3827 by broth microdilution method; assay type: functional
In short: (§2)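 Posaconazole MIC in ug/ml, determined by broth microdilution following the CLSI guidelines for moulds (M38-A2).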

Rhizopus arrhizus [5] = test: Antifungal activity against drug-susceptible Rhizopus oryzae UTHSC 06-731 at 5 ug by disk diffusion assay; assay type: functional; conditions: read-out: DIZ
Rhizopus arrhizus [6] = test: Antifungal activity against drug-susceptible Rhizopus oryzae UTHSC 05-1817 by broth microdilution method; assay type: functional
In short: (§3)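 CLSI broth microdilution for filamentous fungi (M38-A2); MIC recorded in µg/ml against clinical isolates; breakpoints applied at 24 h.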

Rhizopus arrhizus [7] = test: Antifungal activity against drug-susceptible Rhizopus oryzae UTHSC 06-1351 after 24 to 48 hrs; assay type: functional
In short: (§4)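 Minimum fungicidal concentration taken from the broth microdilution plates. From each well with complete inhibition (optically clear), 20 ul is plated on potato dextrose agar. Plates are incubated at 35°C for 24 to 48 h. The MFC is the lowest drug concentration giving no growth.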

Rhizopus arrhizus [8] = test: Antifungal activity against drug-susceptible Rhizopus oryzae UTHSC 06-1080 after 24 to 48 hrs; assay type: functional; in short: as §4
Rhizopus arrhizus [9] = test: Antifungal activity against drug-susceptible Rhizopus oryzae UTHSC 05-3132 at 5 ug by disk diffusion assay; assay type: functional; conditions: read-out: DIZ
In short: (§5)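 Neo-Sensitabs tablet diffusion on Mueller-Hinton agar, run per the mould guidelines. Tablets are 9 mm in diameter and carry 5 ug posaconazole. The read-out is the inhibition zone diameter in mm.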

Rhizopus arrhizus [10] = test: Antifungal activity against drug-susceptible Rhizopus oryzae UTHSC 06-89 infected in OF1 mouse assessed as reduction in brain fungal load at 10-30 mg/kg, po bid; assay type: functional, organism-based
Rhizopus arrhizus [11] = test: Antifungal activity against drug-susceptible Rhizopus oryzae UTHSC 06-1301 after 24 to 48 hrs; assay type: functional; in short: as §4
Rhizopus arrhizus [12] = test: Antifungal activity against drug-susceptible Rhizopus oryzae UTHSC 06-1351 at 5 ug by disk diffusion assay; assay type: functional; conditions: read-out: DIZ; in short: as §5
Rhizopus arrhizus [13] = test: Antifungal activity against drug-susceptible Rhizopus oryzae UTHSC 03-547 by broth microdilution method; assay type: functional; in short: as §3
Rhizopus arrhizus [14] = test: Antifungal activity against drug-susceptible Rhizopus oryzae UTHSC 06-2457 after 24 to 48 hrs; assay type: functional; in short: as §4
Rhizopus arrhizus [15] = test: Antifungal activity against drug-susceptible Rhizopus oryzae UTHSC 03-547 after 24 to 48 hrs; assay type: functional
In short: (§6)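 Minimum fungicidal concentration: 20 µl from each microdilution well showing complete inhibition (optically clear) plated on potato dextrose agar, incubated 35°C for 24 to 48 h; MFC taken as lowest drug concentration giving no growth.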

Rhizopus arrhizus [16] = test: Antifungal activity against drug-susceptible Rhizopus oryzae UTHSC 06-1080 at 5 ug by disk diffusion assay; assay type: functional; conditions: read-out: DIZ; in short: as §5
Rhizopus arrhizus [17] = test: Antifungal activity against drug-susceptible Rhizopus oryzae UTHSC 02-439 at 5 ug by disk diffusion assay; assay type: functional; conditions: read-out: DIZ
In short: (§7)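 Neo-Sensitabs tablet diffusion on Mueller-Hinton agar, following the guidelines for molds. Tablets were 9 mm in diameter and held 5 µg of drug. The read-out was inhibition zone diameter in mm.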

Rhizopus arrhizus [18] = test: Antifungal activity against drug-susceptible Rhizopus oryzae UTHSC 06-4133 by broth microdilution method; assay type: functional; in short: as §2
Rhizopus arrhizus [19] = test: Antifungal activity against drug-intermediate Rhizopus oryzae UTHSC 05-3032 infected in OF1 mouse assessed as reduction in brain fungal load at 10-30 mg/kg, po bid treated 24 hrs after fungal infection; assay type: functional, organism-based; in short: as §1
Rhizopus arrhizus [20] = test: Antifungal activity against drug-intermediate Rhizopus oryzae UTHSC 07-365 infected in OF1 mouse assessed as reduction in brain fungal load at 10-30 mg/kg, po bid treated 24 hrs after fungal infection; assay type: functional, organism-based; in short: as §1
Rhizopus arrhizus [21] = test: Antifungal activity against drug-intermediate Rhizopus oryzae UTHSC 07-365 after 24 to 48 hrs; assay type: functional
Rhizopus arrhizus [22] = test: Antifungal activity against drug-susceptible Rhizopus oryzae UTHSC 04-443 after 24 to 48 hrs; assay type: functional; in short: as §6
Rhizopus arrhizus [23] = test: Antifungal activity against drug-susceptible Rhizopus oryzae UTHSC 03-2970 after 24 to 48 hrs; assay type: functional
Rhizopus arrhizus [24] = test: Antifungal activity against drug-susceptible Rhizopus oryzae UTHSC 05-3132 after 24 to 48 hrs; assay type: functional; in short: as §4
Rhizopus arrhizus [25] = test: Antifungal activity against drug-susceptible Rhizopus oryzae UTHSC 03-299 after 24 to 48 hrs; assay type: functional
Rhizopus arrhizus [26] = test: Antifungal activity against drug-susceptible Rhizopus oryzae UTHSC 2868 by broth microdilution method; assay type: functional
Rhizopus arrhizus [27] = test: Antifungal activity against drug-susceptible Rhizopus oryzae UTHSC 04-1220 at 5 ug by disk diffusion assay; assay type: functional; conditions: read-out: DIZ
In short: (§8)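 Neo-Sensitabs tablet diffusion on Mueller-Hinton agar, following guidelines for molds; 9 mm tablets containing 5 µg posaconazole; inhibition zone diameter measured in mm; zone breakpoints applied at 24 h.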

Rhizopus arrhizus [28] = test: Antifungal activity against drug-susceptible Rhizopus oryzae UTHSC 06-434 by broth microdilution method; assay type: functional; in short: as §2
Rhizopus arrhizus [29] = test: Antifungal activity against drug-susceptible Rhizopus oryzae UTHSC 05-3111 at 5 ug by disk diffusion assay; assay type: functional; conditions: read-out: DIZ; in short: as §5
Rhizopus arrhizus [30] = test: Antifungal activity against drug-susceptible Rhizopus oryzae UTHSC 05-2447 by broth microdilution method; assay type: functional; in short: as §3
Rhizopus arrhizus [31] = test: Antifungal activity against drug-susceptible Rhizopus oryzae UTHSC 03-228 after 24 to 48 hrs; assay type: functional
Rhizopus arrhizus [32] = test: Antifungal activity against drug-susceptible Rhizopus oryzae UTHSC 06-4035 after 24 to 48 hrs; assay type: functional; in short: as §4
Rhizopus arrhizus [33] = test: Antifungal activity against drug-susceptible Rhizopus oryzae UTHSC 05-197 at 5 ug by disk diffusion assay; assay type: functional; conditions: read-out: DIZ; in short: as §8
Rhizopus arrhizus [34] = test: Antifungal activity against drug-susceptible Rhizopus oryzae UTHSC 04-1220 after 24 to 48 hrs; assay type: functional; in short: as §6
Rhizopus arrhizus [35] = test: Antifungal activity against drug-susceptible Rhizopus oryzae UTHSC 02-2882 by broth microdilution method; assay type: functional
In short: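 Broth microdilution MIC in µg/ml, run per the CLSI (formerly NCCLS) guideline for filamentous fungi, M38-A2.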

Rhizopus arrhizus [36] = test: Antifungal activity against drug-susceptible Rhizopus oryzae UTHSC 04-1241 by broth microdilution method; assay type: functional; in short: as §3
Rhizopus arrhizus [37] = test: Antifungal activity against drug-intermediate Rhizopus oryzae UTHSC 04-3109 at 5 ug by disk diffusion assay; assay type: functional; conditions: read-out: DIZ; in short: as §7
Rhizopus arrhizus [38] = test: Antifungal activity against drug-intermediate Rhizopus oryzae UTHSC 07-365 infected in OF1 mouse assessed as reduction in kidney fungal load at 10-30 mg/kg, po bid treated 24 hrs after fungal infection; assay type: functional, organism-based; in short: as §1

## CC[C@@H]([C@H](C)O)n1ncn(-c2ccc(N3CCN(c4ccc(OC[C@@H]5CO[C@@](Cn6cncn6)(c6ccc(F)cc6F)C5)cc4)CC3)cc2)c1=O [POSACONAZOLE]
Rhizopus arrhizus [1]
  Activity: inactive
Rhizopus arrhizus [2]
  MFC: 8 mg/L (≈ 11.4 µM)
Rhizopus arrhizus [3]
  MFC: 8 mg/L (≈ 11.4 µM)
Rhizopus arrhizus [4]
  MIC: 1 mg/L (≈ 1.43 µM)
Rhizopus arrhizus [5]
  zone of inhibition at 5 µg/disc: 17 mm
Rhizopus arrhizus [6]
  MIC: 0.25 mg/L (≈ 0.357 µM)
Rhizopus arrhizus [7]
  MFC: 0.5 mg/L (≈ 0.713 µM)
Rhizopus arrhizus [8]
  MFC: > 16 mg/L
Rhizopus arrhizus [9]
  zone of inhibition at 5 µg/disc: 20 mm
Rhizopus arrhizus [10]
  Activity: Active
Rhizopus arrhizus [11]
  MFC: 1 mg/L (≈ 1.43 µM)
Rhizopus arrhizus [12]
  zone of inhibition at 5 µg/disc: 25 mm
Rhizopus arrhizus [13]
  MIC: 0.25 mg/L (≈ 0.357 µM)
Rhizopus arrhizus [14]
  MFC: > 16 mg/L
Rhizopus arrhizus [15]
  MFC: 0.5 mg/L (≈ 0.713 µM)
Rhizopus arrhizus [16]
  zone of inhibition at 5 µg/disc: 18 mm
Rhizopus arrhizus [17]
  zone of inhibition at 5 µg/disc: 22 mm
Rhizopus arrhizus [18]
  MIC: 0.5 mg/L (≈ 0.713 µM)
Rhizopus arrhizus [19]
  Activity: inactive
Rhizopus arrhizus [20]
  Activity: inactive
Rhizopus arrhizus [21]
  MFC: 16 mg/L (≈ 22.8 µM)
Rhizopus arrhizus [22]
  MFC: 1 mg/L (≈ 1.43 µM)
Rhizopus arrhizus [23]
  MFC: 4 mg/L (≈ 5.71 µM)
Rhizopus arrhizus [24]
  MFC: 0.5 mg/L (≈ 0.713 µM)
Rhizopus arrhizus [25]
  MFC: > 16 mg/L
Rhizopus arrhizus [26]
  MIC: 1 mg/L (≈ 1.43 µM)
Rhizopus arrhizus [27]
  zone of inhibition at 5 µg/disc: 20 mm
Rhizopus arrhizus [28]
  MIC: 1 mg/L (≈ 1.43 µM)
Rhizopus arrhizus [29]
  zone of inhibition at 5 µg/disc: 20 mm
Rhizopus arrhizus [30]
  MIC: 1 mg/L (≈ 1.43 µM)
Rhizopus arrhizus [31]
  MFC: 1 mg/L (≈ 1.43 µM)
Rhizopus arrhizus [32]
  MFC: 0.5 mg/L (≈ 0.713 µM)
Rhizopus arrhizus [33]
  zone of inhibition at 5 µg/disc: 21 mm
Rhizopus arrhizus [34]
  MFC: 1 mg/L (≈ 1.43 µM)
Rhizopus arrhizus [35]
  MIC: 0.25 mg/L (≈ 0.357 µM)
Rhizopus arrhizus [36]
  MIC: 0.5 mg/L (≈ 0.713 µM)
Rhizopus arrhizus [37]
  zone of inhibition at 5 µg/disc: 14 mm
Rhizopus arrhizus [38]
  Activity: Active
